# AHR act: AHR activators, primary screen, cell-based, luminescence, luciferase reporter, human; Aryl hydrocarbon receptor (Homo sapiens), P35869; AHR-responsive luciferase reporter cells; activation, % at 5 µM; hit rate 2.5% among 320,000; AID 2796, 2010; in the data active = activation above about 47%;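 also: 0% = vehicle wells and 100% = reference agonist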
# GAA850 FXN act: FXN promoter activators, primary screen, cell-based, luciferase luminescence, HEK293 lucGAA850; hit rate 0.56% among 360,000; HEK293 lucGAA850 FXN promoter luciferase reporter, 24 h; percent of 10 µM SAHA response; activation, % at 6 µM;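 active = activation above the average of all compounds screened plus 3 SD, cutoff fixed separately per campaign, cut at about 7.5% in these data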;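 also: 0% = DMSO wells and 100% = 10 µM SAHA wells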
# ABCB6 inh MLPCN: ABCB6 transporter inhibitors, primary screen, K562-ABCB6 cells, flow cytometry, MLPCN library | fluorescence ratio to DMSO, % at 10 µM | K562-ABCB6 porphyrin accumulation, 1 h; hits give low values | ATP-binding cassette sub-family B member 6 (Homo sapiens), Q9NP58 | hit rate 0.19% among 360,000;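 active = fluorescence ratio to DMSO below 75%, the collection mean minus 3 SD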;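 also: signal is porphyrin accumulated inside mitochondria; 100% equals median channel fluorescence of DMSO control wells; lower ratio means ABCB6 inhibition with less porphyrin fluorescence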
# STAT3 act: IL-6 driven STAT3 reporter potentiators, primary screen, U3A cells, luciferase, luminescence, MLSCN library; IL-6 STAT3-luciferase reporter; 100% = signal with IL-6 EC80 alone; activation (% of control), % at 5.6 µM; hit rate 0.91% among 190,000; AID 871, 2007;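 active = activation above the screen-wide mean of compound activation plus 3 SD, cut at about 130% in these data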;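 also: 0% = background luminescence of wells with medium and substrate only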
#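 Material: human STAT1-deficient U3A cells with stable STAT3-luciferase reporter / Probe or stimulus: IL-6 stimulus at 33 ng/mL final / Schedule: 1 h compound pre-exposure, 6 h IL-6 stimulation, 37 °C / Technique: luminescence / Read-out basis: percent of IL-6-only median luminescence / Control set: IL-6-only high control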
# AHR act cf: AHR activators, confirmation, cell-based, luminescence, luciferase reporter, human. shares compounds with AHR act. activation, % at 9 µM. hit rate 87% among 2,300. AID 2845, 2010. human cells, AHR-responsive luciferase reporter; in the data active = activation above about 49%;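 also: HepG2 hepatoma cells carrying a DRE-driven firefly luciferase reporter; 0% = vehicle wells and 100% = reference agonist wells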
# PXR act counter: human PXR activators, counter-screen for AHR activator project, cell-based, luciferase luminescence; activation, % at 11.6 µM; cell-based PXR reporter; hit rate 88% among 2,300; shares compounds with AHR act; in the data active = activation above about 11%;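 also: human hepatoma DPX-2 cells expressing full-length human PXR; 0% = DMSO and 100% = reference agonist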
# Target sequence (O75469 whole entry, looked up): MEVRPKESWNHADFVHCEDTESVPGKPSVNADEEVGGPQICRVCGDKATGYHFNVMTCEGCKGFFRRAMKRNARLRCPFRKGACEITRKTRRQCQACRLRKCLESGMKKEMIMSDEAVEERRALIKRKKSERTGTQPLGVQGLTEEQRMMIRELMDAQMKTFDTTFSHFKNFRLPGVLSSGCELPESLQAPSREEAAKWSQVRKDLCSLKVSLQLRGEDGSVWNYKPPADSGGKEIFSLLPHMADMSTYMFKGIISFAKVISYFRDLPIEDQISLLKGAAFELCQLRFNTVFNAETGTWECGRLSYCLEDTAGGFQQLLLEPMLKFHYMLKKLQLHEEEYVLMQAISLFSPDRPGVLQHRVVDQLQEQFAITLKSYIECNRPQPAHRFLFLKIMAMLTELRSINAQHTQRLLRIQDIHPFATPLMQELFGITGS
# * hit, by the source's call; / = no result given. This is a sample that favours compounds with a hit; in the whole collection about 3.3% have one here.
SMILES,AHR act,GAA850 FXN act,ABCB6 inh MLPCN,STAT3 act,AHR act cf,PXR act counter
CN1CCN(/N=C/c2nc(-c3ccccc3)n3ccccc23)CC1,102*,2,102,117,65*,16*
CSc1nc(C)c2c(n1)N(c1ccc(C(C)C)cc1)CC2,-2,3,97,96,/,/
COc1ccc(/C=C/C(=O)c2oc3ccc(F)cc3c2C)cc1,81*,2,98,103,130*,75*
O=C(NCc1ccccc1F)C1CCCN(C(=O)Nc2ccc(F)cc2)C1 (stereo not drawn),0,1,102,/,/,/
Cc1cc(=O)[nH]c(S/C=C/c2ccccc2)n1,118*,2,101,92,102*,26*
CCOC(=O)c1noc(C)c1C(=O)Nc1nccs1,2,0,97,106,/,/
CCCS(=O)(=O)Nc1cccc(-c2nc3cccnc3s2)c1,91*,6,100,/,99*,40*
CNC(=S)N1N=C2c3ccccc3CCC2C1c1ccccc1Cl (stereo not drawn),3,0,98,/,/,/
NC(=O)c1c(NC(=O)c2ccccc2Cl)sc2c1CCC2,35,4,96,/,/,/
CCn1c2ccccc2c2cc(NC(=O)c3cccc([N+](=O)[O-])c3)ccc21,86*,0,112,/,89*,33*
COc1ccc(CCNC(=O)c2cnc3scc(C)n3c2=O)cc1OC,105*,2,100,114,94*,40*
CCOC(=O)/C=C/[C@H]1CCc2cccc(C)c2O1,3,0,100,/,/,/
Cc1csc(SCC(=O)Nc2ccc(Cl)cn2)n1,98*,2,93,100,98*,/
COc1ccc(NC(=O)CSc2nnc(-c3ccco3)n2N)cc1Cl,1,1,94,/,/,/
Nc1nc(/C=C/c2ccc(F)cc2)nc(-c2ccccc2O)n1,109*,2,101,92,136*,18*
Cn1cnc([N+](=O)[O-])c1Oc1cccc2ccccc12,82*,-2,101,104,82*,21*
Nc1c(C(=O)N/N=C/c2ccc(Cl)cc2)cnn1-c1ccccc1,38,3,94,/,/,/
Fc1cccc2sc(Nc3nnc(-c4ccco4)o3)nc12,151*,2,97,112,121*,40*
COc1ccc(C2CC(c3cccs3)=NN2C(=O)CSC2=NCCS2)cc1 (stereo not drawn),3,1,106,/,/,/
Cn1c(=O)c([N+](=O)[O-])c(NCCCn2ccnc2)c2ccccc21,80*,-1,95,/,110*,27*
C/C(CC(=O)Nc1ccc(Br)cc1)=N\NC(=O)Cc1csc(N)n1,/,2,99,/,/,/
CCCCNc1c(-c2ccc(OC)c(SC3CCCCC3)c2)nc2cc(C)ccn12,29,3,94,/,/,/
Cc1cccc(Nc2nc(N)nc(CSc3nccc(C)n3)n2)c1,103*,1,101,99,103*,119*
COCCn1c(SCC(=O)Nc2cc(C)on2)nnc1-c1c[nH]c2ccccc12,1,-1,101,97,/,/
Cc1ccc(S(=O)(=O)C2(C(=O)NCc3ccc4c(c3)OCO4)CC2)cc1,31,-2,97,101,/,/
SMILES,AHR act,GAA850 FXN act,ABCB6 inh MLPCN,STAT3 act,AHR act cf,PXR act counter
Cc1ccsc1C(=O)OCc1nc2ccsc2c(=O)[nH]1,3,0,102,/,/,/
Cc1ccc(-c2csc(-c3ccncc3)n2)cc1,80*,3,106,98,96*,8
COCCCNC(=S)NNC(=O)c1cccnc1,108*,-1,97,97,33,6
Brc1c(-c2ccc3c(c2)OCO3)nc2ncccn12,101*,4,102,92,116*,22*
C=C(C)CNC(=S)NN=C1c2ccccc2-c2ccccc21,92*,4,95,110,87*,55*
CCCn1c(N)c(N(CCOC)C(=O)c2ccc(F)cc2F)c(=O)[nH]c1=O,-1,0,99,/,/,/
Cc1ccc(-c2nc3cccnc3s2)cc1NS(C)(=O)=O,142*,6,90,/,121*,37*
Oc1ccc2ccc3[nH]cnc3c2c1,80*,3,95,/,37,22*
COCc1nnc(NC(=O)c2sc3ccccc3c2Cl)s1,1,0,104,95,/,/
CCOc1cccc(NC(=O)c2ccc(S(=O)(=O)N3CCCC3)cc2)c1,16,-1,102,/,/,/
O=S(=O)(c1ccc(Cl)cc1)N1CCN(C(=S)Nc2ccc(F)c(Cl)c2)CC1,1,0,97,100,/,/
COc1cc(NC(=O)CSc2ncnc3sc4c(c23)CCC(C)C4)c(C(=O)O)cc1OC (stereo not drawn),2,-1,102,/,/,/
O=c1oc(-c2ccccc2)nc2c1C1(CCCCC1)Cc1ccccc1-2,-2,1,105,102,/,/
Cc1ccc(/C=C/C(=O)c2ccccc(=O)c2O)c(C)c1,94*,-8,95,98,12,17*
CC(=O)c1ccc(NC(=S)Nc2cccc3ccccc23)cc1,99*,-1,99,/,24,86*
CCn1nc(NC(=O)C(C)(C)C)c2cc3cccc(C)c3nc21,85*,0,96,/,89*,139*
Cn1cccc1/C=N/n1c(-c2ccc(C(C)(C)C)cc2)n[nH]c1=S,126*,2,100,98,104*,261*
COc1cc(NC(=O)CN2C(=O)CN(C)C2=O)c(C)cc1[N+](=O)[O-],0,-3,102,103,/,/
O=C(Nc1ccc(Br)cc1)c1cnc[nH]1,109*,4,101,/,68*,18*
Brc1cccc2sc(N3CCN(c4ccccc4)CC3)nc12,91*,4,94,102,108*,18*
CC1(C)OC(=O)N(c2ccccc2)C12C=Cc1c(ccc3ccccc13)O2 (stereo not drawn),4,2,94,99,/,/
O=C(N/N=C/c1ccc(F)c(F)c1)c1cc2c(s1)-c1ccccc1CC2,12,-1,96,82,/,/
COc1ccc(-c2sc3cc(OC)c(OC)cc3c2C#CCO)cc1,19,0,98,/,/,/
COC(=O)[C@]12CCCCC=C1N(Cc1ccc(Cl)cc1Cl)C(=O)[C@H](CC(=O)NCc1ccc(OC)c(OC)c1)C2,/,/,95,/,/,/
CC(C)(C)NC(=O)COc1ccccc1C#N,3,1,92,94,/,/
CCc1ccccc1NC(=O)C1=CC(c2cccs2)=NS(=O)(=O)N1C,6,-2,97,/,/,/
OCCSc1nc(-c2ccccc2)nc2ccc(F)cc12,102*,2,97,85,95*,24*
